According to PMC5508980 (Molecular nutrition & food research, 2017):
Counter-ions that a name gives are not always drawn.

Key:
Type in all cases: biochemical
recombinant HDAC7 = target: T1, recombinant HDAC7 (Homo sapiens, UniProt Q8WUI4); assay: Recombinant HDAC activity assay; conditions: for % HDAC activity, Class IIa HDACs, 7: recombinant protein incubated with 50 µM compound, 2 hrs
T1 sequence (Q8WUI4 1-952): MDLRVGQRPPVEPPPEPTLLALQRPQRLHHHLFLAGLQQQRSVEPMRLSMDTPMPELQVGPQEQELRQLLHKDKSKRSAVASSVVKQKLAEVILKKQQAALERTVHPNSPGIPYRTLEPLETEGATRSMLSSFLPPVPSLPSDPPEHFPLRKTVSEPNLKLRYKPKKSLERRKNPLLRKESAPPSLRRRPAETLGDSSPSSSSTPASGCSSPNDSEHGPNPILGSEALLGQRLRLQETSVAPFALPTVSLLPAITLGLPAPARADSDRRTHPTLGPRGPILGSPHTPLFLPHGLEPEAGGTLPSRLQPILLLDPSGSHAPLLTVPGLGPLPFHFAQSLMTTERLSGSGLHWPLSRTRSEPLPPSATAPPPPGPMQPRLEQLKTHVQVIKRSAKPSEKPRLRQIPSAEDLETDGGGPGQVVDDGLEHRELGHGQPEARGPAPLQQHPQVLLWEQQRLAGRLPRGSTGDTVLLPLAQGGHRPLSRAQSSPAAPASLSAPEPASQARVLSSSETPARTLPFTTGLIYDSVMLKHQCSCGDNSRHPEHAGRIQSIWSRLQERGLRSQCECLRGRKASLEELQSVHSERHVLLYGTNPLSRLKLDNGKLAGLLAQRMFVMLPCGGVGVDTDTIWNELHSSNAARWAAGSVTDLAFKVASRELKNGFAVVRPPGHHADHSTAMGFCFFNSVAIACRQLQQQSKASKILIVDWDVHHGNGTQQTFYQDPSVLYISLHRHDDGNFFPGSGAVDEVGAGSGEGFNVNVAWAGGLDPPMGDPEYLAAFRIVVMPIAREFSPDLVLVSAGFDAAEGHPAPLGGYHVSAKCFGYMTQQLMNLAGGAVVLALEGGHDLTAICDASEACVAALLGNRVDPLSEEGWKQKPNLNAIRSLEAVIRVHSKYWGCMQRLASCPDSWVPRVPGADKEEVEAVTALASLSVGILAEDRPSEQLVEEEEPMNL

recombinant HDAC3 = recombinant HDAC3 (Homo sapiens, UniProt O15379); assay: Recombinant HDAC activity assay; conditions: for remaining activity at 50 µM: 2 h, read-out: % HDAC activity, Class I HDACs, 3
recombinant HDAC5 = recombinant HDAC5 (Homo sapiens, UniProt Q9UQL6); assay: Recombinant HDAC activity assay; conditions: for remaining activity at 50 µM: 2 h, read-out: % HDAC activity, Class IIa HDACs, 5
recombinant HDAC9 = recombinant HDAC9 (Homo sapiens, UniProt Q9UKV0); assay: Recombinant HDAC activity assay; conditions: for remaining activity at 50 µM: 2 h, read-out: % HDAC activity, Class IIa HDACs, 9
recombinant HDAC10 = target: T2, recombinant HDAC10 (Homo sapiens, UniProt Q969S8); assay: Recombinant HDAC activity assay; conditions: for remaining activity at 50 µM: 2 h, read-out: % HDAC activity, Class IIb HDACs, 10
T2 sequence (Q969S8 1-669): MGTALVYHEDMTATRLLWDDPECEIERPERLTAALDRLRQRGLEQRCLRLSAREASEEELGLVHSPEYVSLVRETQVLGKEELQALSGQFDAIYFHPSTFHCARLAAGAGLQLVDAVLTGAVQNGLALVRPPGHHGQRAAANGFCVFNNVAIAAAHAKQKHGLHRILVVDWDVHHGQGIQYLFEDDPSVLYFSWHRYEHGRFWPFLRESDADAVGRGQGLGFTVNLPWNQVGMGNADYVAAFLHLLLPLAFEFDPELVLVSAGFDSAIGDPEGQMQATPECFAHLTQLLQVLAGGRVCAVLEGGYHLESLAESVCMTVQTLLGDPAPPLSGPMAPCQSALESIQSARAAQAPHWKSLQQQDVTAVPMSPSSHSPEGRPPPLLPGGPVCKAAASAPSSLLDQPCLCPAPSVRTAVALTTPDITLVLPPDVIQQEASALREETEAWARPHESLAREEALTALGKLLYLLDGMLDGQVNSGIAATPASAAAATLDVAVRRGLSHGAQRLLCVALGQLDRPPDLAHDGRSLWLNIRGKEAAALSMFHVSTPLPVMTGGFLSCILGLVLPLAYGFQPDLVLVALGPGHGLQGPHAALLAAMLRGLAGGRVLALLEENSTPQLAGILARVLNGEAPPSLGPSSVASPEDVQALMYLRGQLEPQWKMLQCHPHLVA

recombinant HDAC8 = target: T3, recombinant HDAC8 (Homo sapiens, UniProt Q9BY41); assay: Recombinant HDAC activity assay; conditions: for remaining activity at 50 µM: 2 h, read-out: % HDAC activity, Class I HDACs, 8; for % HDAC activity, Class I HDACs, 8: recombinant protein incubated with 50 µM compound, 2 hrs
T3 sequence (Q9BY41 1-377): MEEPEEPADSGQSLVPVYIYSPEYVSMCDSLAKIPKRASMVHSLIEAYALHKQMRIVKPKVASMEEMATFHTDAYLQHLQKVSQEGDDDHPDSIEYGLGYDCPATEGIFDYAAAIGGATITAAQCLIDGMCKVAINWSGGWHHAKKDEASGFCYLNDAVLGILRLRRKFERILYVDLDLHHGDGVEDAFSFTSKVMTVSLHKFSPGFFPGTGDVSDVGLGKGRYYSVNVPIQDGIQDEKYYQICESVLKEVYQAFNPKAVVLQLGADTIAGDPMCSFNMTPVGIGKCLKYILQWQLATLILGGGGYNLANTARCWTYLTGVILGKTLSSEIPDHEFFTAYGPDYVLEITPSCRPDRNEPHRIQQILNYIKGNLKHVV

recombinant HDAC2 = recombinant HDAC2 (Homo sapiens, UniProt Q92769); assay: Recombinant HDAC activity assay; conditions: for remaining activity at 50 µM: 2 h, read-out: % HDAC activity, Class I HDACs, 2
recombinant HDAC1 = recombinant HDAC1 (Homo sapiens, UniProt Q13547); assay: Recombinant HDAC activity assay; conditions: for remaining activity at 50 µM: 2 h, read-out: % HDAC activity, Class I HDACs, 1
recombinant HDAC6 = target: T4, recombinant HDAC6 (Homo sapiens, UniProt Q9UBN7); assay: Recombinant HDAC activity assay; conditions: 2 h, read-out: % HDAC activity, Class IIb HDACs, 6
T4 sequence (Q9UBN7 1-1215): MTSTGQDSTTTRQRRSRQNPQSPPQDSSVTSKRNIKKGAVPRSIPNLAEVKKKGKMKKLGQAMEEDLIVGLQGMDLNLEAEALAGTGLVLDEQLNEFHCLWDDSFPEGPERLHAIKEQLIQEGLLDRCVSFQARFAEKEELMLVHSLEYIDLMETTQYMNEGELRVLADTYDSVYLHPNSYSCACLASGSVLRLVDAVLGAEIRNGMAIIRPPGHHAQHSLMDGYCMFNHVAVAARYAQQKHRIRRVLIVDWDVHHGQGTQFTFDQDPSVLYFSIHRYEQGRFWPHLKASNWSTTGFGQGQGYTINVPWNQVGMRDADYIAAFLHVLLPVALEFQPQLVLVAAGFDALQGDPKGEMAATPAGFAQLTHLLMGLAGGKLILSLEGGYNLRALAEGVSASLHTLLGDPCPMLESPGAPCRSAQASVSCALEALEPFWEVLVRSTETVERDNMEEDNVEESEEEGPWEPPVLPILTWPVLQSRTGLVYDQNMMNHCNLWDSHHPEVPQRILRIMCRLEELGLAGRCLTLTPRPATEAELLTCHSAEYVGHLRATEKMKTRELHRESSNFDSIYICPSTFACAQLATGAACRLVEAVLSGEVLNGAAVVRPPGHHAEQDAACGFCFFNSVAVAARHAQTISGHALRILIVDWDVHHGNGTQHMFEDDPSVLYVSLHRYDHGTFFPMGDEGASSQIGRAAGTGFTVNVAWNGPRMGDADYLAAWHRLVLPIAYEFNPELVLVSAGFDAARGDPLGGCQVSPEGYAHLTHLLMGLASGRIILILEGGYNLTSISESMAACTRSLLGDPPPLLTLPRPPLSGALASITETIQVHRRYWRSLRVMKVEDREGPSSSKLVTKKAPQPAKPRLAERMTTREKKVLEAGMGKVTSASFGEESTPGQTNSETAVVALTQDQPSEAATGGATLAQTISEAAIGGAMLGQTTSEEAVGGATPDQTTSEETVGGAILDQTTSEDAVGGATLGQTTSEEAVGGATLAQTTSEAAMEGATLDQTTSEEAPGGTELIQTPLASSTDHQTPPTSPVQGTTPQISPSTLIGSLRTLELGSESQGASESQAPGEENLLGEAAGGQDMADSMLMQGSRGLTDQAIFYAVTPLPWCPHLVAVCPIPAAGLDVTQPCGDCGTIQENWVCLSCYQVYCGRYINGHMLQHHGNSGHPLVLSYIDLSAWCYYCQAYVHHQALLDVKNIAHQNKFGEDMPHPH

recombinant HDAC4 = recombinant HDAC4 (Homo sapiens, UniProt P56524); assay: Recombinant HDAC activity assay; conditions: recombinant protein incubated with 50 µM compound, 2 hrs
[1] = test system: HDAC activity in bovine cardiac tissue; assay: Natural product library screen with class-selective HDAC substrates; conditions: 2 hours treatment
Procedure, shortened: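 The screen covered 131 natural compounds against bovine cardiac tissue lysate at 30 µg protein/well in PBS (pH 7.4 lysis buffer with Triton X-100 and NaCl). Test compound for 2 h, then separate class I, IIa or IIb fluorogenic acyl-lysine-AMC substrates for 2 h at 37 °C. Developer (Triton X-100, 3 µM TSA, 0.75 mg/ml trypsin) for 20 min; fluorescence read at 360/460 nm.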

[2] = recombinant protein incubated with 50 µM compound, 2 hrs

Sequence of recombinant HDAC5 (Q9UQL6 whole entry): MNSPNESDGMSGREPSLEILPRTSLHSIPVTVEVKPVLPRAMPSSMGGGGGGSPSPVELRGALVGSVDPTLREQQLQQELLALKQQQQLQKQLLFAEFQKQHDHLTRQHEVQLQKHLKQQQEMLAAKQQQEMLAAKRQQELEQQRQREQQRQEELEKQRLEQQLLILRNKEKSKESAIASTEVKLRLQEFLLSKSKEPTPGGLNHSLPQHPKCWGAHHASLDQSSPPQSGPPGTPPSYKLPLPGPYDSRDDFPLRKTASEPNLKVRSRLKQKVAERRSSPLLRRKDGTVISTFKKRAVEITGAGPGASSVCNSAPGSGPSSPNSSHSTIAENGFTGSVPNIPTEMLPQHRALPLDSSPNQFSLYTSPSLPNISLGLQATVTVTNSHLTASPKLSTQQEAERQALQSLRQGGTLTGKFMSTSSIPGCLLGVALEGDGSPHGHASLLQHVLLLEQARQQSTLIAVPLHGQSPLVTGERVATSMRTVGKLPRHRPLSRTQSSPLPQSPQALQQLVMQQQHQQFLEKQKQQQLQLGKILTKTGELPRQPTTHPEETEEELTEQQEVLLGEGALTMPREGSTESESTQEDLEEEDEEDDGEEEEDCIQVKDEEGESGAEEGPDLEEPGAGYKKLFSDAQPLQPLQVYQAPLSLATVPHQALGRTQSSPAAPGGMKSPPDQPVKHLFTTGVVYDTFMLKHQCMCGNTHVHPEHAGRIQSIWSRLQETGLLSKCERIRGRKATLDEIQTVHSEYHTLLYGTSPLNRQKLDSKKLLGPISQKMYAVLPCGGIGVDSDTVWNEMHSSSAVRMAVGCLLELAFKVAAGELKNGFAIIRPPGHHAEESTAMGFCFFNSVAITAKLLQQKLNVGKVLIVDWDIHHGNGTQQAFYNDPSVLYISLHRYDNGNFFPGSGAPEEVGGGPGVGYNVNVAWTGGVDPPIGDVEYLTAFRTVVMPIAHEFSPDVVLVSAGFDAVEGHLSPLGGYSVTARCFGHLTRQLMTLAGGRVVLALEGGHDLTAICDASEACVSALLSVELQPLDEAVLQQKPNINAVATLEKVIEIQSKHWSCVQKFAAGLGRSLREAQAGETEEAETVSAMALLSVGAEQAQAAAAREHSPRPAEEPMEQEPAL
Sequence of recombinant HDAC2 (Q92769 whole entry): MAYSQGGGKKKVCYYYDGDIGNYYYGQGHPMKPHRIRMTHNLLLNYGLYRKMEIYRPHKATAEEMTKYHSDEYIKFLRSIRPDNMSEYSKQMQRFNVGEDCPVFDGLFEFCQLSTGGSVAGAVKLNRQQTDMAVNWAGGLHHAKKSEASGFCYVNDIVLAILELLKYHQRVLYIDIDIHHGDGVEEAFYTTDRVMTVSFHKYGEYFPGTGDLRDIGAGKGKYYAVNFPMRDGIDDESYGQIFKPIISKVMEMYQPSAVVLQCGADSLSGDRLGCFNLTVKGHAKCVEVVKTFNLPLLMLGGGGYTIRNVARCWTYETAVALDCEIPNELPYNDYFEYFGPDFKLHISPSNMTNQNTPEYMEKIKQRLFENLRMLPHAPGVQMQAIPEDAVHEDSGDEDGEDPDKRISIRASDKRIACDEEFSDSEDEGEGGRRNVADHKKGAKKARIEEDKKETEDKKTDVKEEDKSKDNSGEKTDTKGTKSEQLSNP
Sequence of recombinant HDAC3 (O15379 whole entry): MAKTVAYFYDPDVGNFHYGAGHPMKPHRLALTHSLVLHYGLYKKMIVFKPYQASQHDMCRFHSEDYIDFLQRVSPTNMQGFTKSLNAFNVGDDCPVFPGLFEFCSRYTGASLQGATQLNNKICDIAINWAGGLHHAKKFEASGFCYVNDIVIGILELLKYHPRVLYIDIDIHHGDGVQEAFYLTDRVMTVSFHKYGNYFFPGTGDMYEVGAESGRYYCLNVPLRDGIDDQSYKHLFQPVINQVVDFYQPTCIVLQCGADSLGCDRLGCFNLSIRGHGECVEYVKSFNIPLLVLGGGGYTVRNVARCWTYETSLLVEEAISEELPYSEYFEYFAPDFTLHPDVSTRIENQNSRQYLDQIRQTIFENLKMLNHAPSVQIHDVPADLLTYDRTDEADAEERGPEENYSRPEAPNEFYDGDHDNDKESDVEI
Sequence of recombinant HDAC3 (Q9Y618 395-489 partner limits assumed): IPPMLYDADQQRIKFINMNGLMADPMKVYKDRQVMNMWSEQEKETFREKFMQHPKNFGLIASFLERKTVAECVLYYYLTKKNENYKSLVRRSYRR
Sequence of recombinant HDAC9 (Q9UKV0 whole entry): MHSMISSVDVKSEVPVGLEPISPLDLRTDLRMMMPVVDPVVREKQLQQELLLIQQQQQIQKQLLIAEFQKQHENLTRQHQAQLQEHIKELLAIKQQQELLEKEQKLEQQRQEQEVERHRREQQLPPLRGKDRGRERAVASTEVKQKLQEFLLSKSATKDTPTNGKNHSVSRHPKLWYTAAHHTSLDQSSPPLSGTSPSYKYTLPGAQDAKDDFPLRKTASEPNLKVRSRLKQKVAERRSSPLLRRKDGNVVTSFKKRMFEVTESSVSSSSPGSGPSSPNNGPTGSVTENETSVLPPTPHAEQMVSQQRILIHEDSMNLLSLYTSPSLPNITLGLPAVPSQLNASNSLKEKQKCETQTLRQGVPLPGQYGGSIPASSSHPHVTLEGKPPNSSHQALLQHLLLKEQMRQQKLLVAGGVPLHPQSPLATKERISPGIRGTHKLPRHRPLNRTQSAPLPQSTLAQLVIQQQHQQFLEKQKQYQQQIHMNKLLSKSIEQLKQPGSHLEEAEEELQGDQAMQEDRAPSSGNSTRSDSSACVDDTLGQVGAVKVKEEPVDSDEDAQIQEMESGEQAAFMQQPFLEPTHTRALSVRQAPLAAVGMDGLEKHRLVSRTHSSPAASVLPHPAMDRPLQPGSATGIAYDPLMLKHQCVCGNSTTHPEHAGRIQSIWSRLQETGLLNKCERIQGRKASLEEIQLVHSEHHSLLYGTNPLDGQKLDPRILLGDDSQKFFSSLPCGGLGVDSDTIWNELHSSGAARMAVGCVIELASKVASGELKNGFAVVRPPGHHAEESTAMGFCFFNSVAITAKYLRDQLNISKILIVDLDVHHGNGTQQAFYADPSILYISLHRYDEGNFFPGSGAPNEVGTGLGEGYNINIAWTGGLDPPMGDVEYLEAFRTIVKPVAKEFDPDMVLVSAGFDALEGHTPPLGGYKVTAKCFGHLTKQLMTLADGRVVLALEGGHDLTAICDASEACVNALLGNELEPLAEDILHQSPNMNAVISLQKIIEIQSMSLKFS
Sequence of recombinant HDAC1 (Q13547 whole entry): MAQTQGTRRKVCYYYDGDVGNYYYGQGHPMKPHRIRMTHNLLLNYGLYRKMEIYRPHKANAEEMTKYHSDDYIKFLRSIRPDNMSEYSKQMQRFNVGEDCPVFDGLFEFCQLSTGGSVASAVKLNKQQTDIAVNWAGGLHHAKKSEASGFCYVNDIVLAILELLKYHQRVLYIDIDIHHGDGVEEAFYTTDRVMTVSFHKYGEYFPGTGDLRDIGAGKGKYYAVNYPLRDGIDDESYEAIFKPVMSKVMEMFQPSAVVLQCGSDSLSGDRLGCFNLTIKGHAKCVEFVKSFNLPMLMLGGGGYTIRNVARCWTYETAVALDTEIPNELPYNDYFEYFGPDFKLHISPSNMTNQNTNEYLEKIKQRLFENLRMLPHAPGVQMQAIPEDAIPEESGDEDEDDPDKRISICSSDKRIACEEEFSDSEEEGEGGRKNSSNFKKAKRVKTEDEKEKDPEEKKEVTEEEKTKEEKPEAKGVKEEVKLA
Sequence of recombinant HDAC4 (P56524 whole entry): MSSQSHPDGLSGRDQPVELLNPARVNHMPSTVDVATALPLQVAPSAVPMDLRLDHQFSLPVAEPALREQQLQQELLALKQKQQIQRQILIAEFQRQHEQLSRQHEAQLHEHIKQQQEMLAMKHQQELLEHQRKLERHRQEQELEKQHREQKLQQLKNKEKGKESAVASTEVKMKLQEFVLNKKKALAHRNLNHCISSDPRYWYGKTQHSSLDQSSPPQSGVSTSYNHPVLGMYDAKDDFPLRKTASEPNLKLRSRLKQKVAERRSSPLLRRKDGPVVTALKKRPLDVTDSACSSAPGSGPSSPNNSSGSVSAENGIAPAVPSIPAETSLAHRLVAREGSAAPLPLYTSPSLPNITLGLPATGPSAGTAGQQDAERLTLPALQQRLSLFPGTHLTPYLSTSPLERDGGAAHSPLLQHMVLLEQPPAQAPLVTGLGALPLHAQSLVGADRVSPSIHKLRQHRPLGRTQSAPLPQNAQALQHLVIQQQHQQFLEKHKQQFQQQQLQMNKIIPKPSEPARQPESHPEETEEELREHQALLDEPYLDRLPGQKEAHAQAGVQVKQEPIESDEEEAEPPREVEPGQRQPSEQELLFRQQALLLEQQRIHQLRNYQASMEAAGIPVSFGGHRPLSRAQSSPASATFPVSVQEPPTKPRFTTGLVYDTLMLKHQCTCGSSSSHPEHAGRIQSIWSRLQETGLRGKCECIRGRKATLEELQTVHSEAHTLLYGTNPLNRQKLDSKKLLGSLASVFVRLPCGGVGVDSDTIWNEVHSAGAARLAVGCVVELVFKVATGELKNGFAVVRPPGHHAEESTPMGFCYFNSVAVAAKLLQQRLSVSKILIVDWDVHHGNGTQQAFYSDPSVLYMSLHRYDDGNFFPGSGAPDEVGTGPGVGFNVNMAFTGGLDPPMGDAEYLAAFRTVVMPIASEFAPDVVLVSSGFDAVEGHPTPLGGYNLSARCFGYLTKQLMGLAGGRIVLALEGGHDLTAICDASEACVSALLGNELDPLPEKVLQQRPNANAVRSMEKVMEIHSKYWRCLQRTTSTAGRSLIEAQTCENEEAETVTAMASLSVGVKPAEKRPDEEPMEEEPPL

% HDAC activity, Class IIa HDACs, 7 (recombinant HDAC7) | remaining activity at 50 µM (recombinant HDAC3) | remaining activity at 50 µM (recombinant HDAC5) | remaining activity at 50 µM (recombinant HDAC9) | remaining activity at 50 µM (recombinant HDAC10) | remaining activity at 50 µM (recombinant HDAC8) | remaining activity at 50 µM (recombinant HDAC2) | remaining activity at 50 µM (recombinant HDAC1) | SMILES | further results
- | 59.2% | 76.6% | 66.1% |  |  |  |  | O=c1cc(-c2ccccc2)oc2cc(O)c(O)c(O)c12 [Baicalein] | 
- | 81.7% | 81.8% | 91.5% | 84.7% | 78.3% | 72.9% | 89% | O=C(O)[C@H]1O[C@@H](Oc2cc3oc(-c4ccccc4)cc(=O)c3c(O)c2O)[C@H](O)[C@@H](O)[C@@H]1O [Baicalin] | remaining activity at 50 µM (recombinant HDAC6): 86.2%
 | 48.3% |  |  | 45% | 46.8% | 70.3% | 50.5% | COc1ccc2cc3[n+](cc2c1OC)CCc1cc2c(cc1-3)OCO2 [Berberine HCl, berberine hydrochloride] | remaining activity at 50 µM (recombinant HDAC6): 60.9%
- |  |  |  |  |  |  |  | O=C(O)/C=C/c1ccc(O)c(O)c1 [Caffeic acid] | 
 | 82.5% | 73.4% | 92.5% | 86.3% | 81.9% | 73.9% | 90% | O=C1c2c(O)cc(O)cc2O[C@H](c2cc(O)c(O)c(O)c2)[C@H]1O [Dihydromyricetin] | remaining activity at 50 µM (recombinant HDAC7; 2 h, read-out: % HDAC activity, Class IIa HDACs, 7): 94%
- |  |  |  |  |  |  |  | O=C(O[C@@H]1Cc2c(O)cc(O)cc2O[C@@H]1c1cc(O)c(O)c(O)c1)c1cc(O)c(O)c(O)c1 [EGCG, epigallocatechin gallate] | % HDAC activity, Class IIb HDACs, 10 (recombinant HDAC10; [2]): 91.2%; % HDAC activity, Class I HDACs, 8 (recombinant HDAC8): 89.1%; % HDAC activity, Class IIa HDACs, 4 (recombinant HDAC4): 82.5%
- | 56.6% |  |  | 67% | 58.4% | 58.7% | 61.5% | O=C1Nc2ccccc2/C1=C1/Nc2ccccc2C1=O [Indirubin] | remaining activity at 50 µM (recombinant HDAC6): 65.7%
- | 66.9% | 73.5% | 70.6% | 71.6% | 68.7% | 71.7% | 72.8% | O=c1c(O)c(-c2ccc(O)cc2)oc2cc(O)cc(O)c12 [Kaempferol] | 
- | 51.4% | 59.5% | 52.3% | 55.9% | 52.8% | 49.5% | 60.7% | O=c1cc(-c2ccc(O)c(O)c2)oc2cc(O)cc(O)c12 [Luteolin] | catalytic HDAC activity across class I, IIa and IIb substrates, effect in words [1]: dose-dependent pan-HDAC inhibition
- |  |  |  |  |  |  |  | O.O=c1c(O)c(-c2ccc(O)cc2O)oc2cc(O)cc(O)c12 [Morin hydrate] | % HDAC activity, Class I HDACs, 8 (recombinant HDAC8): 49.3%; % HDAC activity, Class I HDACs, 2 (recombinant HDAC2; [2]): 43.3%; % HDAC activity, Class I HDACs, 3 (recombinant HDAC3; [2]): 56.0%; % HDAC activity, Class I HDACs, 1 (recombinant HDAC1; [2]): 62.3%; % HDAC activity, Class IIa HDACs, 5 (recombinant HDAC5; [2]): 56.7%; % HDAC activity, Class IIa HDACs, 9 (recombinant HDAC9; [2]): 56.1%
- | 59.9% | 65.1% | 77% | 63.4% | 60.2% |  | 68% | O=c1c(O)c(-c2cc(O)c(O)c(O)c2)oc2cc(O)cc(O)c12 [Myricetin] | catalytic HDAC activity across class I, IIa and IIb substrates, effect in words [1]: pan-HDAC inhibition
